# Assay results reported in PMC9301951 (ACS Omega, 2022).
# What was measured:
# [1] = biological target: equine serum-derived BuChE (eqBuChE) (Equus caballus, UniProt P81908); test: Cholinesterase inhibition assay, BuChE; assay type: biochemical, horse; details: read-out: BuChE inhibitory activity inhibition (%)
# [2] = biological target: electric eel-derived AChE (eeAChE) (Electrophorus electricus, UniProt O42275); test: Cholinesterase inhibition assay, AChE; assay type: biochemical; details: read-out: AChE inhibitory activity inhibition (%)
# SK-N-SH cells = test: Neuroprotective effect on H2O2-induced decrease in cell viability; assay type: cell-based; details: Figure 5; H2O2-treated neurons, concentrations of 0.075–0.6 μM
# How it was run: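 Cells challenged with H2O2 and treated with test compound at 0.15 μM. Viability given as % of control, with control set at 100%. Recovery (%) is viability of compound-treated cells minus viability of H2O2-only cells. Data are mean ± SD, n = 3.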
# equine serum-derived BuChE (eqBuChE), sequence (P81908 whole entry): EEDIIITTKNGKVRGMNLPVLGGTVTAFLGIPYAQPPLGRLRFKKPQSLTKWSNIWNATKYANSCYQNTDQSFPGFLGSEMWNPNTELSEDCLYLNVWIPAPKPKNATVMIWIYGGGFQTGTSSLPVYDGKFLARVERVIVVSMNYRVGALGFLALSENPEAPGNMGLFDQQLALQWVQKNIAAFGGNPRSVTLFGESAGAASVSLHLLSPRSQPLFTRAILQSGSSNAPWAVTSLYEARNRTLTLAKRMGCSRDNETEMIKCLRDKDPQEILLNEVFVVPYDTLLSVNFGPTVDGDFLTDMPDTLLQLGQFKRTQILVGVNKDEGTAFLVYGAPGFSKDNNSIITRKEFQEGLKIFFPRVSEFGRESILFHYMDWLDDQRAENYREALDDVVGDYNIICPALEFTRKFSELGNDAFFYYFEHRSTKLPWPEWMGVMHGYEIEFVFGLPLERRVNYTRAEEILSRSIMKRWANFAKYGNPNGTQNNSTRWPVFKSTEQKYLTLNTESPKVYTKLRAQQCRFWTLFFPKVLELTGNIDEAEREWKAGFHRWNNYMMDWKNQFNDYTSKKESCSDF
# electric eel-derived AChE (eeAChE), sequence (O42275 24-633): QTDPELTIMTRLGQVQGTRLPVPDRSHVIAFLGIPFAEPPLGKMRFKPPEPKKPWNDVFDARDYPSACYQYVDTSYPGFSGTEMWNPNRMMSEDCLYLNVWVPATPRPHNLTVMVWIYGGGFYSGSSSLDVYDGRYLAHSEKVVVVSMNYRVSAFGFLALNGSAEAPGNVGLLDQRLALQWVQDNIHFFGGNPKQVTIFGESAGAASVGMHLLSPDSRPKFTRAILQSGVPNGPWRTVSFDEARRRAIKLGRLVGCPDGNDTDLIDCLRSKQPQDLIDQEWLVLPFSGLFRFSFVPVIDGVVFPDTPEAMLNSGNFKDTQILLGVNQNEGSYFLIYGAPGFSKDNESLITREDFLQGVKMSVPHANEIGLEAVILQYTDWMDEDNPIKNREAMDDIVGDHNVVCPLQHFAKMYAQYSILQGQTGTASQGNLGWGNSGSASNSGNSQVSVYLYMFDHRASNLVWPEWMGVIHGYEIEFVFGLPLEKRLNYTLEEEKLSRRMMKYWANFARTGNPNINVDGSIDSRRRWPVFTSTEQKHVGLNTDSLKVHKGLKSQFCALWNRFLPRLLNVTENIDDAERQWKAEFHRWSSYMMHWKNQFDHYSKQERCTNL
smiles,measurement,setting,value
COc1ccc2c3c1O[C@H]1C[C@@H](O)C=C[C@@]31CCN(C)C2 [galantamine],inhibition at 10000 µM,[1],96.21 ± 0.18%
COC(=O)C1=CO[C@@H](O[C@@H]2O[C@H](CO)[C@@H](O)[C@H](O)[C@H]2O)[C@@H]2C(CO)=CC[C@H]12 [geniposide],inhibition at 10000 µM,[2],0.73 ± 0.11%
same,inhibition at 10000 µM,[1],2.09 ± 0.18%
"COC(=O)C1=CO[C@@H](O)[C@@H]2C(CO)=CC[C@H]12 [genipin 1, genipin]",cell viability,SK-N-SH cells,> 78%
same,inhibition at 10000 µM,[2],4.94 ± 0.05%
same,inhibition at 10000 µM,[1],2.42 ± 0.18%
